Data taken from ChEMBL document CHEMBL2331394, “Neuroprotective effects of mercaptoethylleonurine and mercaptoethylguanidine analogs on hydrogen peroxide-induced apoptosis in human neuronal SH-SY5Y cells” (Bioorg Med Chem Lett, 2013).
Activity calls are given as the source filed them. The rule behind the calls is not given here.

Columns and labels:
[1] = Cytotoxicity against human SH-SY5Y cells at 5 to 100 uM by MTT assay; assay type: cell-based
[2] = Neuroprotective activity in human SH-SY5Y cells assessed as reduction of H2O2-induced apoptosis at 5 mM after 24 hrs by MTT assay relative to N-acetyl-cysteine; assay type: functional, cell-based; set-up: scale not given: the % may be the effect or the level left
[3] = Neuroprotective activity in human SH-SY5Y cells assessed as reduction of H2O2-induced apoptosis at 25 uM after 24 hrs by MTT assay relative to control; assay type: functional, cell-based; set-up: scale not given: the % may be the effect or the level left
[4] = Neuroprotective activity in human SH-SY5Y cells assessed as reduction of H2O2-induced apoptosis at 50 uM after 24 hrs by MTT assay relative to control; assay type: functional, cell-based; set-up: scale not given: the % may be the effect or the level left
[5] = Neuroprotective activity in human SH-SY5Y cells assessed as reduction of H2O2-induced apoptosis at 5 uM after 24 hrs by MTT assay relative to control; assay type: functional, cell-based; set-up: scale not given: the % may be the effect or the level left
[6] = Neuroprotective activity in H2O2-stimulated human SH-SY5Y cells assessed as downregulation of Bcl2 expression incubated for 4 hrs prior to H2O2 challenge measured after 12 hrs by Western blotting analysis; assay type: functional, cell-based; conditions: in the assay text read “upregulation of Bcl2 expression” for “downregulation of Bcl2 expression”
In short: (§1)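 SH-SY5Y cells pretreated 4 h with test agent (5, 25, 50 µM) or NAC (5 mM), then exposed to 100 µM H2O2 for 12 h. Bcl-2 and Bax quantified by Western blot densitometry against GAPDH. Mean ± SEM of at least three independent experiments, each in duplicate.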

[7] = target: c-Jun N-terminal kinase, JNK (Homo sapiens) (UniProt P45983+P53779+P45984); test: Inhibition of H2O2-induced JNK phosphorylation in human SH-SY5Y cells at 50 uM incubated for 4 hrs prior to H2O2 induction measured after 12 hrs by Western blotting analysis; assay type: cell-based
In short: (§2)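 SH-SY5Y cells pretreated 4 h with 50 µM test agent, then stimulated with 100 µM H2O2 for the indicated periods before harvest. Phosphorylated Akt, JNK, ERK and p38 detected by Western blot, normalised to the corresponding total protein as loading control.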

[8] = test system: SH-SY5Y; test: Inhibition of H2O2-induced AKT phosphorylation in human SH-SY5Y cells at 50 uM incubated for 4 hrs prior to H2O2 induction measured after 12 hrs by Western blotting analysis; assay type: cell-based; in short: as §2
[9] = test system: SH-SY5Y; test: Inhibition of H2O2-induced ERK phosphorylation in human SH-SY5Y cells at 50 uM incubated for 4 hrs prior to H2O2 induction measured after 12 hrs by Western blotting analysis; assay type: cell-based; in short: as §2
[10] = Neuroprotective activity in H2O2-stimulated human SH-SY5Y cells assessed as upregulation of Bax expression incubated for 4 hrs prior to H2O2 challenge measured after 12 hrs by Western blotting analysis; assay type: functional, cell-based; conditions: in the assay text read “downregulation of Bax expression” for “upregulation of Bax expression”; in short: as §1
[11] = target: MAP kinase p38 (Homo sapiens) (UniProt O15264+Q15759+Q16539+P53778); test: Inhibition of H2O2-induced p38 phosphorylation in human SH-SY5Y cells at 50 uM incubated for 4 hrs prior to H2O2 induction measured after 12 hrs by Western blotting analysis; assay type: cell-based; in short: as §2
[12] = Neuroprotective activity in H2O2-stimulated human SH-SY5Y cells assessed as downregulation of Bcl2 expression at 5 mM incubated for 4 hrs prior to H2O2 challenge measured after 12 hrs by Western blotting analysis; assay type: functional, cell-based; conditions: in the assay text read “upregulation of Bcl2 expression” for “downregulation of Bcl2 expression”; in short: as §1
[13] = Neuroprotective activity in H2O2-stimulated human SH-SY5Y cells assessed as upregulation of Bax expression at 5 mM incubated for 4 hrs prior to H2O2 challenge measured after 12 hrs by Western blotting analysis; assay type: functional, cell-based; conditions: in the assay text read “downregulation of Bax expression” for “upregulation of Bax expression”; in short: as §1

inhibition [7]	inhibition [11]	Compound	Activity [1]	Activity [2]	Activity [3]	Activity [4]	Activity [5]	Activity [6]	inhibition [8]	inhibition [9]	Activity [10]	Activity [12]	Activity [13]
		COc1cc(OC)cc(C(=O)OCCCCNC(=N)NCCS)c1	Non-toxic	88.8%	63.5%	66.1%	62.1%						
		N=C(NCCS)NCCCCCO	Non-toxic	76.4%	80.6%	82.8%	60%						
		COc1cc(C(=O)OCCCCNC(=N)NCCS)cc(OC)c1O	Non-toxic	88.8%	66.4%	60.4%	60.7%						
		COc1cc(C(=O)OCCCCNC(=N)NCCS)cc(OC)c1OC	Non-toxic	82.4%	49.4%	49.1%	32.5%						
Active	inactive	N=C(NCCS)NCCCN	Non-toxic	82.4%	84.3%	96.5%	77.3%	Dose-dependent effect	Active	inactive	Dose-dependent effect		
		COc1cc(C(=O)OCCCNC(=N)NCCS)cc(OC)c1O	Non-toxic	76.4%	83.3%	93.3%	78.8%						
		N=C(NCCO)NCCS	Non-toxic	76.4%	59.6%	65.1%	56.4%						
		COc1cc(C(=O)OCCCCCNC(=N)NCCS)cc(OC)c1O	Non-toxic	76.4%	59.9%	65.9%	53.9%						
		CCC(O)CNC(=N)NCCS (configuration not stated)	Non-toxic	88.8%	77.1%	71.1%	75.8%						
		COc1ccc(C(=O)OCCCCNC(=N)NCCS)cc1	Non-toxic	82.4%	37.5%	48.6%	42.4%						
		COc1cc(C(=O)OCCCCNC(=N)N)cc(OC)c1O		82.4%	38.5%	46%	76.7%						
		N=C(NCCS)NCCCO	Non-toxic	76.4%	81%	82.1%	67.2%						
		CC(=O)N[C@@H](CS)C(=O)O										Active	Active
		N=C(NCCS)NCCCCO	Non-toxic	82.4%	63.5%	70.2%	68%						
		CC(CO)NC(=N)NCCS (configuration not stated)	Non-toxic	88.8%	67.2%	80%	59.9%						
		CC(O)CNC(=N)NCCS (configuration not stated)	Non-toxic	88.8%	67.3%	65.5%	77.1%						
		COc1cc(C(=O)OC2CCC(NC(=N)NCCS)CC2)cc(OC)c1O (configuration not stated)	Non-toxic	88.8%	67.2%	65.9%	76.4%						
		N=C(NCCS)NC1CCC(O)CC1 (configuration not stated)	Non-toxic	82.4%	38.6%	30.4%	31.6%						
		N=C(NCCN)NCCS	Non-toxic	76.4%	75.4%	79.2%	66.3%						
		N=C(NCCS)NCCCCCCO	Non-toxic	82.4%	55.5%	52.9%	72.4%						
		COc1cc(C(=O)OCCCCCCNC(=N)NCCS)cc(OC)c1O	Non-toxic	88.8%	80.6%	73.8%	78.5%						
